Screening data (PubChem)
rCAG binder = r(CAG) repeat RNA binding | TO-PRO-1 dye displacement fluorescence | inhibition, % at 3 µM | 370,000 compounds, 1.3% hits;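 active means inhibition above the plate cutoff, the mean of all test compounds on that plate plus 3 SD, cut at about 35% in these data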;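 further: 0% = DMSO alone and 100% = 100 µM mitoxantrone as full dye displacement; higher means more dye released from RNA so lower well fluorescence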
TCR CD3 inh = blocks the human TCR-CD3 interaction | TAMRA-labeled TCR probe fluorescence, biochemical | inhibition, % at 9.4 µM | 360,000 compounds, 0.37% hits | AID 651800; in the data active means inhibition above about 19%;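 further: recombinant mutant TCR 2C K166C tagged with TAMRA read by polarization; 0% = receptor in buffer alone and 100% = receptor with positive control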
mABHD4 FP = inhibits mouse alpha/beta hydrolase domain 4; Q8VD66; purified mABHD4, FP-Rh probe fluorescence polarization; inhibition, % at 8.92 µM; 370,000 compounds, 0.54% hits; AID 720543;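 active means inhibition exceeding the mean over every tested compound plus 3 SD, cut at about 30% in these data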;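 further: 0% = plate median of compound wells and 100% = S159A mutant with DMSO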
Target sequence (Q8VD66 whole entry, looked up, the tested form may be a part): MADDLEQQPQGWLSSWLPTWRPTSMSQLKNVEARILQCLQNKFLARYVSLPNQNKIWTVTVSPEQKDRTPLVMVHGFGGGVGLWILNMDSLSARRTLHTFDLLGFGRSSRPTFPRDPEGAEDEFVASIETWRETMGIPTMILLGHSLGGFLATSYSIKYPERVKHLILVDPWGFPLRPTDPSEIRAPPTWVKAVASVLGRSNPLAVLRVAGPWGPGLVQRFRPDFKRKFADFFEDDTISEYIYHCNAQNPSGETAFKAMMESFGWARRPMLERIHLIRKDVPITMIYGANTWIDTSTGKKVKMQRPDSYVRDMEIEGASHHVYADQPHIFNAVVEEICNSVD
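Assay system: wild-type mouse ABHD4 protein; compound: single nominal dose of 8.92 µM, 0.89% DMSO final; schedule: 45 min + 60 min at 25 °C; measured by: FP readout, ex 525 nm / em 598 nm; evaluation: % inhibition of FP-Rh probe binding versus controls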
HTRA1 inh = inhibitors of human serine peptidase HTRA1. Q92743. recombinant HTRA1, FP-rhodamine activity-based probe, fluorescence polarization. inhibition, % at 5.96 µM. 340,000 compounds, 0.5% hits; in the data active means inhibition above about 36%;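 further: 0% = enzyme with DMSO and 100% = wells lacking enzyme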
SIAE primary = inhibitors of human sialic acid acetylesterase SIAE; inhibition, % at 9.66 µM; Q9HAT2; 370,000 compounds, 0.69% hits; SIAE FP-Rh probe binding, fluorescence polarization;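 active means inhibition above a cutoff: mean of compounds within the control limits plus 3 SD of those, cut at about 17% in these data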;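 further: 0% = plate median of compound wells and 100% = probe without SIAE protein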
rCAG binder conf = r(CAG) RNA repeat binding, confirmation. TO-PRO-1 dye displacement fluorescence. inhibition, % at 3 µM. 4,300 compounds, 70% hits. AID 652065. shares compounds with rCAG binder;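 active means inhibition above a per-plate cutoff, the mean inhibition of sample wells plus 3 SD, cut at about 35% in these data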;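 further: loss of TO-PRO-1 fluorescence as compound displaces dye from 1x1 AA loop RNA; 0% = DMSO only wells and 100% = 100 µM mitoxantrone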
dCAG dye counter = disrupts DNA CAG TO-PRO-1 complex, flagging rCAG hits; shares compounds with rCAG binder; AID 652068; 4,300 compounds, 94% hits; d(CAG) DNA oligo TO-PRO-1 dye displacement, fluorescence; inhibition, % at 3 µM;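 active means inhibition above its plate's cutoff, the mean test-well inhibition plus 3 SD, cut at about 4.8% in these data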;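 further: 0% = DNA dye mix with DMSO and 100% = 100 µM mitoxantrone; hits displace the dye from DNA and so lower well fluorescence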
dCAG dye DR = counter-screen for rCAG binders: inhibitors of DNA CAG TO-PRO-1 complex; shares compounds with rCAG binder; DNA CAG/GTC duplex TO-PRO-1 dye displacement fluorescence; IC50, µM; 250 compounds, 20% hits; in the data active means IC50 below about 10 µM
* = called active by the depositor; . = no result given. Compounds with a hit are over-represented: about 2.5% of the library has one in this group of screens.

SMILES | rCAG binder | TCR CD3 inh | mABHD4 FP | HTRA1 inh | SIAE primary | rCAG binder conf | dCAG dye counter | others
C#CC[N+](C)(C)CCCCCCCCCC | 5 | 3 | 0 | 10 | -2 | . | .
CCOc1ccc(NC(=S)NNC(=S)Nc2cccc(C(F)(F)F)c2)cc1 | 38* | -6 | -1 | 18 | 2 | 55* | 22*
CC(C)CN(C(=O)C1CC1)C1CCS(=O)(=O)C1 (centres undefined) | -2 | -2 | -11 | 2 | -1 | . | .
COC(=O)c1ccc(N2NC(=O)/C(=C/c3cc(OC)c(OC)c(OC)c3)C2=O)cc1 | 65* | 2 | 15 | 4 | -8 | 61* | 20*
CN1C(=O)NC(c2ccccc2[N+](=O)[O-])C2=C1CC(C)(C)CC2=O (centres undefined) | 5 | 6 | 8 | 3 | 1 | . | .
O=C(Nc1ccccc1N1CCOCC1)c1cccc(S(=O)(=O)N2CCOCC2)c1 | -1 | 4 | 1 | -5 | 1 | . | .
O=C(NCc1ccco1)C(c1ccc(F)cc1)N(C(=O)Cc1cccs1)c1cccnc1 (centres undefined) | -5 | 0 | 4 | -4 | 3 | . | .
CCOC(=O)CSc1nc2c(sc(=S)n2-c2ccc(OCC)cc2)c(=O)[nH]1 | 43* | 4 | -4 | -11 | -2 | 39* | 10*
Cc1cccc(NS(=O)(=O)c2ccc(C)c(NS(=O)(=O)c3cccs3)c2)c1 | 36* | -3 | 3 | -13 | -9 | 28 | 7.9*
COc1ccc(/C=C2\SC(=S)NC2=O)cc1OS(=O)(=O)c1ccc(NC(C)=O)cc1 | 88* | 0 | -41 | -50 | -102 | 78* | 35*
COc1cc(/C=N/Nc2ccc(Cl)c(C(=O)O)c2)ccc1OC(=O)c1ccccc1F | 66* | -1 | 16 | -4 | 9 | 80* | 47*
Cc1onc(-c2ccccc2)c1C(=O)NC(=S)Nc1sc2c(c1C#N)CCC(C)C2 (centres undefined) | 42* | 2 | -11 | 1 | 2 | 35 | 15*
CC1(OC(=O)CCc2ccccc2)C(=O)C=C2C=C(c3ccc(C#N)cc3)N(Cc3ccco3)C=C2C1=O (centres undefined) | 37* | 5 | 22 | 14 | 5 | 24 | 16*
CN(C)C(=O)CCCc1nc(-c2ccc(Cl)cc2)no1 | -3 | 5 | -12 | -4 | -3 | . | .
CC(C)c1ccc(-c2csc(NC(=O)c3cccs3)c2C(=O)O)cc1 | 83* | 0 | 3 | -40 | -4 | 77* | 33* | dCAG dye DR=7.8*
COCCOC(=O)C1=C(C)N=C2SCCC(=O)N2C1c1cccs1 (centres undefined) | 0 | 5 | 0 | -6 | 0 | . | .
CCC(NC(=O)c1ccc2c(ccn2Cc2cccc(-c3ccc(C(=O)O)cc3)c2)c1)c1ccccc1 (centres undefined) | 77* | . | -157 | . | -14 | 77* | 35*
O=C(Nc1ccc(S(=O)(=O)N2CCOCC2)cc1)c1nn(-c2ccc(F)cc2)ccc1=O | 2 | 3 | 1 | 4 | -1 | . | .
COc1ccc(OC)c(/C=C2\SC(=S)N(NS(=O)(=O)c3ccc(C)cc3)C2=O)c1 | 84* | 2 | -5 | -54 | -6 | 87* | 52*
O=[N+]([O-])c1cc(C(F)(F)F)cc([N+](=O)[O-])c1NCCNC(=S)Nc1ccc(Cl)c(Cl)c1 | 36* | 1 | -18 | -12 | -56 | 22 | 6.6*
Cc1ccccc1-c1nn(-c2ccc(F)cc2F)cc1CNCCN(C)C | -1 | -1 | -3 | -7 | 2 | . | .
O=C(NCCc1cccc(Cl)c1)c1ccc2c(c1)OCO2 | -4 | 2 | -9 | -4 | 7 | . | .
Cc1cc(C(=O)O)ccc1-n1c(C)cc(C=C2C(=O)c3ccccc3C2=O)c1C | 43* | 4 | 3 | -8 | -10 | 41* | 11*
O=C(Nc1cccc(C(=O)O)c1)/C(=C\c1ccc2c(c1)OCO2)NC(=O)c1ccccc1Br | 13 | 4 | -1 | 0 | 0 | . | .
Cc1cc(/C=C2\SC(=O)NC2=O)c(C)n1-c1ccc(N2CCOCC2)cc1 | 13 | 5 | 4 | 2 | 0 | . | .
SMILES | rCAG binder | TCR CD3 inh | mABHD4 FP | HTRA1 inh | SIAE primary | rCAG binder conf | dCAG dye counter | others
CC1(C(=O)NS(=O)(=O)c2ccccc2)CCN1C(=O)Cc1ccc(Cl)cc1Cl (centres undefined) | 6 | 2 | -4 | . | -5 | . | .
O=C(NCc1cccc(Cl)c1)c1ccc(S(=O)(=O)Nc2cccc(C(F)(F)F)c2)cc1 | 42* | 2 | -77 | -67 | -46 | 45* | 9.1*
O=C(Cn1cc2c(n1)CCCCC2)NCc1ccccc1 | 41* | 5 | 2 | -3 | 1 | 6 | 2
Cc1c(CC(=O)N[C@@H](C)C(=O)O)c(=O)oc2c(C)c3occ(-c4ccccc4)c3cc12 | 38* | 0 | -1 | -4 | -12 | 50* | 15*
CCOC(=O)C1=C(O)/C(=C/c2ccc(OCC(=O)O)c(OCC)c2)SC1=Nc1ccc(OC)cc1 | 56* | 2 | -26 | -18 | -30 | 64* | 22*
Fc1ccc(-c2nc3ccc(Br)cn3c2Cc2cccc(Cl)c2)cc1 | 10 | 4 | -34 | . | -10 | . | .
COc1cccc(CNc2nc3cc(-c4ccccc4C)sc3c(=O)n2C)c1 | 7 | 0 | -46 | . | -31 | . | .
COc1ccc(S(=O)(=O)N2CCOCC2)cc1NC(=O)COC(=O)C1=COCCO1 | 7 | -4 | 0 | -3 | 0 | . | .
O=C(N/N=C/c1c[nH]c2ccccc12)c1cccc([N+](=O)[O-])c1 | 1 | -1 | 11 | 5 | 14 | . | .
COCCCNC(=O)C1CCN(S(=O)(=O)c2ccc3[nH]c(=O)oc3c2)CC1 | 6 | . | -2 | . | 3 | . | .
C=CCc1cccc2cc(C(=O)NCCOC)c(=O)oc12 | -2 | -9 | 9 | -2 | -6 | . | .
C=CCNc1nc(N)c(C(=C(C#N)C#N)c2ccc(Br)cc2)s1 | 38* | 7 | 4 | -3 | -11 | 22 | 10*
Oc1c(/C=C/C=C/C=Nc2ccccc2)sc(=S)n1Cc1ccccc1 | 46* | -30 | -20 | . | -11 | 38* | 20*
O=C(CN(C(=O)OCC1c2ccccc2-c2ccccc21)[C@@H](Cc1ccccc1)C(=O)O)OCc1ccc(C(=O)NCc2ccccc2)cc1 | 61* | . | -21 | . | -1 | 70* | 27* | dCAG dye DR=>30
COC(=O)c1cc(NS(=O)(=O)c2ccc(N3CCCCCC3)c([N+](=O)[O-])c2)cc(C(=O)OC)c1 | 39* | 3 | -11 | -33 | -48 | 60* | 20*
COC(=O)c1ccc(C(=O)OC)c(NC(=O)c2cccnc2)c1 | . | . | . | -1 | . | . | .
Cc1ccc(-c2cc(-c3nnc(SCC(=O)Nc4cccc5ccccc45)n3N)[nH]n2)cc1 | 11 | . | 5 | . | -7 | . | .
